pIC50: −log10 of the molar value.
Columns and labels:
[1] = target: T1, Tyrosine-protein phosphatase non-receptor type 1 (Homo sapiens, UniProt P18031); assay: Inhibition of recombinant PTP1B (unknown origin) using p-nitrophenyl phosphate as substrate assessed as inhibition of release of p-nitrophenol preincubated for 10 mins measured before substrate addition after 30 mins by spectrophotometry
T1 sequence (P18031 whole entry): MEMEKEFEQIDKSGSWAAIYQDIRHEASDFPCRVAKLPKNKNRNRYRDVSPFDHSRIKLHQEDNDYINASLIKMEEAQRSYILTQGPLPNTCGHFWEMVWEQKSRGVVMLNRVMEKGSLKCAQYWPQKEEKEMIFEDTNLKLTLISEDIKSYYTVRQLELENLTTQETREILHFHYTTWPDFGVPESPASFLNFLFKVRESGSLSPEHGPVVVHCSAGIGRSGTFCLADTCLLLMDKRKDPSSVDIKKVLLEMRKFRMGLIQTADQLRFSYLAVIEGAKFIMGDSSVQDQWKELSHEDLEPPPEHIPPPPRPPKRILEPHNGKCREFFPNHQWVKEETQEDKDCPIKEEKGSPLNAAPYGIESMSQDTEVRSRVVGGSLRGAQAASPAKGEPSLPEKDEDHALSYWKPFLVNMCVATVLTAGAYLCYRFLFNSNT
Outline: (§1)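 Enzyme diluted in 25 mM HEPES, 50 mM NaCl, 2.5 mM EDTA, 0.1% BSA, pH 7.2. Inhibitor in DMSO was preincubated with enzyme in 50 mM HEPES, 2.5 mM EDTA, pH 7.0 at 37 C for 10 min. pNPP was then added, 30 min at 37 C, stopped with 2 M Na2CO3, A405 read.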

[2] = target: T2, Tyrosine-protein phosphatase non-receptor type 2 (Homo sapiens, UniProt P17706); assay: Inhibition of TCPTP (unknown origin) using p-nitrophenyl phosphate as substrate assessed as inhibition of release of p-nitrophenol preincubated for 10 mins measured before substrate addition after 30 mins by spectrophotometry; outline: as §1
T2 sequence (P17706 whole entry): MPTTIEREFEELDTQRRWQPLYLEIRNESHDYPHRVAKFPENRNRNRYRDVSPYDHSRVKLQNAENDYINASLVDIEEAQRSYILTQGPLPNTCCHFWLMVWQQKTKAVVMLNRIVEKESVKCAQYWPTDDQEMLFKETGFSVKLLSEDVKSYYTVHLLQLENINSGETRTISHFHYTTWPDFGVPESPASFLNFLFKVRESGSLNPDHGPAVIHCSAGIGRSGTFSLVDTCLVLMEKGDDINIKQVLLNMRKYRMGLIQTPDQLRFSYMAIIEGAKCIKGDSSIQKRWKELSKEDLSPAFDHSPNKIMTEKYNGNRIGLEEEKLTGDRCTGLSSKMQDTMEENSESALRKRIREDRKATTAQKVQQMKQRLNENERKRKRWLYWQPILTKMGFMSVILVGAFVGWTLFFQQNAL

[3] = species: Homo sapiens; assay: Selectivity ratio of IC50 for TCPTP (unknown origin) to IC50 for recombinant PTP1B (unknown origin)
Outline: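 Ratio of TCPTP IC50 to PTP1B IC50. Both come from the same pNPP hydrolysis assay: 10 min preincubation at 37 C in 50 mM HEPES, 2.5 mM EDTA, pH 7.0, 30 min reaction, Na2CO3 quench, A405. IC50 from 4-parameter logistic fits.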

[4] = target: T3, Tyrosine-protein phosphatase non-receptor type 1 (Homo sapiens) (UniProt P18031); assay: Inhibition of recombinant PTP1B (unknown origin) using p-nitrophenyl phosphate as substrate assessed as inhibition of release of p-nitrophenol preincubated for 10 mins measured before substrate addition at 10 ug/ml after 30 mins by spectrophotometry
T3 sequence (whole entry): T1 sequence (P18031 whole entry)

SMILES | pIC50 [1] | pIC50 [2] | Ratio IC50 [3] | inhibition [4] [%]
CC1(C)CC[C@]2(C(=O)O[C@@H]3O[C@H](CNC(=O)c4ccccc4C(=O)O)[C@@H](O)[C@H](O)[C@H]3O)CC[C@]3(C)C(=CC[C@@H]4[C@@]5(C)CC[C@H](O[C@@H]6OC[C@H](O)[C@H](O)[C@H]6O)C(C)(C)[C@@H]5CC[C@]43C)[C@@H]2C1 | 5.25 | 4.91 | 2.2 | > 54.7
CC1(C)CC[C@]2(C(=O)O[C@@H]3O[C@H](CNC(=O)c4ccccc4C(=O)O)[C@@H](O)[C@H](O)[C@H]3O)CC[C@]3(C)C(=CC[C@@H]4[C@@]5(C)CC[C@H](O[C@@H]6OC[C@@H](O)[C@H](O)[C@H]6O)C(C)(C)[C@@H]5CC[C@]43C)[C@@H]2C1 | 4.78 | 4.81 | 0.9 | > 54.7
CC1(C)CC[C@]2(C(=O)O[C@@H]3O[C@H](CNC(=O)c4ccccc4C(=O)O)[C@@H](O)[C@H](O)[C@H]3O)CC[C@]3(C)C(=CC[C@@H]4[C@@]5(C)CC[C@H](O[C@@H]6O[C@H](CO)[C@H](O)[C@H](O)[C@H]6O)C(C)(C)[C@@H]5CC[C@]43C)[C@@H]2C1 | 5.19 | 4.84 | 2.2 | > 54.7
CC1(C)CC[C@]2(C(=O)O[C@@H]3O[C@H](CNC(=O)c4ccccc4C(=O)O)[C@@H](O)[C@H](O)[C@H]3O)CC[C@]3(C)C(=CC[C@@H]4[C@@]5(C)CC[C@H](O[C@@H]6O[C@H](CO)[C@@H](O)[C@H](O)[C@H]6O)C(C)(C)[C@@H]5CC[C@]43C)[C@@H]2C1 | 4.76 | 4.52 | 1.8 | > 54.7
CC1(C)CC[C@]2(C(=O)O[C@@H]3O[C@H](CNC(=O)c4ccccc4C(=O)O)[C@@H](O)[C@H](O)[C@H]3O)CC[C@]3(C)C(=CC[C@@H]4[C@@]5(C)CC[C@H](O[C@@H]6O[C@H](CO[C@@H]7O[C@H](CO)[C@@H](O)[C@H](O)[C@H]7O)[C@@H](O)[C@H](O)[C@H]6O)C(C)(C)[C@@H]5CC[C@]43C)[C@@H]2C1 | 5.51 | 5.53 | 1 | > 54.7
CC1(C)CC[C@]2(C(=O)O[C@@H]3O[C@H](CNC(=O)c4ccccc4C(=O)O)[C@@H](O)[C@H](O)[C@H]3O)CC[C@]3(C)C(=CC[C@@H]4[C@@]5(C)CC[C@H](O[C@@H]6O[C@H](CO)[C@@H](O[C@@H]7O[C@H](CO)[C@H](O)[C@H](O)[C@H]7O)[C@H](O)[C@H]6O)C(C)(C)[C@@H]5CC[C@]43C)[C@@H]2C1 | 5.99 | 5.39 | 4 | > 54.7
C[C@@H]1O[C@@H](O[C@H]2CC[C@]3(C)[C@H]4CC=C5[C@@H]6CC(C)(C)CC[C@]6(C(=O)O[C@@H]6O[C@H](CNC(=O)c7ccccc7C(=O)O)[C@@H](O)[C@H](O)[C@H]6O)CC[C@@]5(C)[C@]4(C)CC[C@H]3C2(C)C)[C@@H](O)[C@H](O)[C@@H]1O | 4.98 | 5.06 | 0.8 | > 54.7
CC1(C)CC[C@]2(C(=O)O[C@@H]3O[C@H](CNC(=O)c4ccccc4C(=O)O)[C@@H](O)[C@H](O)[C@H]3O)CC[C@]3(C)C(=CC[C@@H]4[C@@]5(C)CC[C@H](O)C(C)(C)[C@@H]5CC[C@]43C)[C@@H]2C1 | 4.69 | 4.61 | 1.2 | 54.7
C[C@@H]1O[C@@H](O[C@H]2CC[C@]3(C)[C@H]4CC=C5[C@@H]6CC(C)(C)CC[C@]6(C(=O)O[C@@H]6O[C@H](CNC(=O)c7ccccc7C(=O)O)[C@@H](O)[C@H](O)[C@H]6O)CC[C@@]5(C)[C@]4(C)CC[C@H]3C2(C)C)[C@H](O)[C@H](O)[C@H]1O | 4.58 | – | – | > 54.7
CC1(C)CC[C@]2(C(=O)O[C@@H]3O[C@H](CNC(=O)c4ccccc4C(=O)O)[C@@H](O)[C@H](O)[C@H]3O)CC[C@]3(C)C(=CC[C@@H]4[C@@]5(C)CC[C@H](O[C@@H]6O[C@H](CO)[C@@H](O[C@@H]7O[C@H](CO)[C@@H](O)[C@H](O)[C@H]7O)[C@H](O)[C@H]6O)C(C)(C)[C@@H]5CC[C@]43C)[C@@H]2C1 | 6.11 | 5.67 | 2.8 | > 54.7
CC1(C)CC[C@]2(C(=O)O[C@@H]3O[C@H](CNC(=O)c4ccccc4C(=O)O)[C@@H](O)[C@H](O)[C@H]3O)CC[C@]3(C)C(=CC[C@@H]4[C@@]5(C)CC[C@H](O[C@H]6O[C@H](CO)[C@@H](O)[C@H](O)[C@@H]6O)C(C)(C)[C@@H]5CC[C@]43C)[C@@H]2C1 | 4.80 | – | – | > 54.7
